Data: ChEMBL document CHEMBL4715715, “Synthesis and biological evaluation of arylcinnamide linked combretastatin-A4 hybrids as tubulin polymerization inhibitors and apoptosis inducing agents” (Bioorg Med Chem Lett, 2016)

Assays:
MCF7 [1] = test: Antiproliferative activity against human MCF7 cells assessed as cell growth inhibition measured after 48 hrs by SRB assay; type: functional
How it was run: (§1)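 Sulforhodamine B (SRB) cell-staining assay across a panel of human cancer lines. Growth inhibition is reported as GI50.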

DU-145 = test: Antiproliferative activity against human DU-145 cells assessed as cell growth inhibition measured after 48 hrs by SRB assay; type: functional; how it was run: as §1
HOP-62 = test: Antiproliferative activity against human HOP-62 cells assessed as cell growth inhibition measured after 48 hrs by SRB assay; type: functional; how it was run: as §1
HeLa = test: Antiproliferative activity against human HeLa cells assessed as cell growth inhibition measured after 48 hrs by SRB assay; type: functional; how it was run: as §1
K562 = test: Antiproliferative activity against human K562 cells assessed as cell growth inhibition measured after 48 hrs by SRB assay; type: functional; how it was run: as §1
SK-OV-3 = test: Antiproliferative activity against human SK-OV-3 cells assessed as cell growth inhibition measured after 48 hrs by SRB assay; type: functional; how it was run: as §1
COLO 205 = test: Antiproliferative activity against human COLO 205 cells assessed as cell growth inhibition measured after 48 hrs by SRB assay; type: functional; how it was run: as §1
MIA PaCa-2 = test: Antiproliferative activity against human MIA Paca-2 cells assessed as cell growth inhibition measured after 48 hrs by SRB assay; type: functional; how it was run: as §1
MCF7 [2] = test: Cell cycle arrest in human MCF7 cells assessed as accumulation at sub-G1 phase at 50 nM measured after 48 hrs by propidium iodide staining based flow cytometry (reference value: 2.4 %); type: functional
How it was run: (§2)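 MCF-7 cells were treated at 50 and 100 nM for 48 h. Cell-cycle phase distribution (sub-G1, G0/G1, S, G2/M %) was read by flow cytometry against untreated control.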

MCF7 [3] = test: Cell cycle arrest in human MCF7 cells assessed as accumulation at G0/G1 phase at 50 nM measured after 48 hrs by propidium iodide staining based flow cytometry (reference value: 85.3 %); type: functional; how it was run: as §2
MCF7 [4] = test: Cell cycle arrest in human MCF7 cells assessed as accumulation at S phase at 50 nM measured after 48 hrs by propidium iodide staining based flow cytometry (reference value: 3.1 %); type: functional; how it was run: as §2
MCF7 [5] = test: Cell cycle arrest in human MCF7 cells assessed as accumulation at G2/M phase at 50 nM measured after 48 hrs by propidium iodide staining based flow cytometry (reference value: 8.44 %); type: functional; how it was run: as §2
Sus scrofa = species: Sus scrofa; test: Inhibition of porcine brain tubulin polymerization at 3 uM measured after 1 hr in presence of GTP by fluorescence assay relative to control; type: tissue-based
How it was run: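 Tubulin polymerization was followed by fluorescence (excitation 360 nm, emission 420 nm) for 1 h at 37 °C. Compounds were at 3 μM final, with and without compound. Values are mean ± SD of two experiments done in triplicate.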

[6] = Inhibition of porcine brain tubulin polymerization measured after 1 hr in presence of GTP by fluorescence assay; type: tissue-based, Sus scrofa
How it was run: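 Tubulin assembly followed by the rise in fluorescence (ex 360 nm, em 420 nm) over 1 h at 37 °C. Compounds tested at a final 3 μM with a reference control. IC50 defined as the concentration inhibiting 50% of tubulin assembly. Mean ± SD of two experiments in triplicate.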

MCF7 [7] = test: Induction of apoptosis in human MCF7 cells assessed as early apoptotic cells at 50 nM measured after 48 hrs by annexinV-FITC/propidium iodide staining based flow cytometry (reference value: 4.4 %); type: functional
How it was run: (§3)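 MCF-7 cells were treated at 50 and 100 nM for 48 h. Annexin V-FITC/PI dual staining was read by flow cytometry. Cells were quadrant-gated as UL, UR, LL and LR, with untreated control alongside.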

MCF7 [8] = test: Induction of apoptosis in human MCF7 cells assessed as necrotic cells at 50 nM measured after 48 hrs by annexinV-FITC/propidium iodide staining based flow cytometry (reference value: 0.1 %); type: functional; how it was run: as §3
MCF7 [9] = test: Induction of apoptosis in human MCF7 cells assessed as live cells at 50 nM measured after 48 hrs by annexinV-FITC/propidium iodide staining based flow cytometry (reference value: 95 %)
MCF7 [10] = test: Induction of apoptosis in human MCF7 cells assessed as late apoptotic cell population at 50 nM measured after 48 hrs by Annexin V-FITC/PI staining based flow cytometry (reference value: 1 %)
MCF7 [11] = test: Induction of apoptosis in human MCF7 cells assessed as early apoptotic cell population at 50 nM measured after 48 hrs by Annexin V-FITC/PI staining based flow cytometry (reference value: 0.7 %)
MCF7 [12] = test: Induction of apoptosis in human MCF7 cells assessed as late apoptotic cells at 50 nM measured after 48 hrs by annexinV-FITC/propidium iodide staining based flow cytometry (reference value: 0.6 %)

SMILES | GI50 (MCF7 [1]) | GI50 (DU-145) | GI50 (HOP-62) | GI50 (HeLa) | GI50 (K562) | GI50 (SK-OV-3) | GI50 (COLO 205) | GI50 (MIA PaCa-2) | Activity (MCF7 [2]) | Activity (MCF7 [3]) | Activity (MCF7 [4]) | Activity (MCF7 [5]) | inhibition (Sus scrofa) | IC50 [6] | Activity (MCF7 [7]) | Activity (MCF7 [8]) | live cells (MCF7 [9]) | Activity (MCF7 [10]) | Activity (MCF7 [11]) | late apoptotic cells (MCF7 [12])
COc1cc(/C=C/C(=O)Nc2c(/C=C\c3cc(OC)c(OC)c(OC)c3)ccc(OC)c2O)ccc1[N+](=O)[O-] | 95 nM | 75 nM | 84 nM | 99 nM | 96 nM | 7900 nM | 96 nM | 23500 nM |  |  |  |  |  |  |  |  |  |  |  | 
C=CCOc1cccc(/C=C/C(=O)Nc2c(/C=C\c3cc(OC)c(OC)c(OC)c3)ccc(OC)c2O)c1 | 83 nM | 85 nM | 60 nM | 78.7 nM | 91 nM | 82 nM | 18000 nM | 98 nM |  |  |  |  |  |  |  |  |  |  |  | 
C#CCOc1cccc(/C=C/C(=O)Nc2c(/C=C\c3cc(OC)c(OC)c(OC)c3)ccc(OC)c2O)c1 | 11600 nM | 96400 nM | > 100000 nM | > 100000 nM | > 100000 nM | > 100000 nM | > 100000 nM | > 100000 nM |  |  |  |  |  |  |  |  |  |  |  | 
COc1ccc(/C=C/C(=O)Nc2c(/C=C\c3cc(OC)c(OC)c(OC)c3)ccc(OC)c2O)cc1O | 95 nM | 117 nM | 17100 nM | 15900 nM | 23700 nM | 1800 nM | > 100000 nM | 46300 nM |  |  |  |  |  |  |  |  |  |  |  | 
COc1cccc(/C=C/C(=O)Nc2c(/C=C\c3cc(OC)c(OC)c(OC)c3)ccc(OC)c2O)c1 | 59500 nM | > 100000 nM | 65400 nM | 18100 nM | 98 nM | 17600 nM | > 100000 nM | 93900 nM |  |  |  |  |  |  |  |  |  |  |  | 
COc1ccc(/C=C\c2cc(OC)c(OC)c(OC)c2)c(NC(=O)/C=C/c2cccc(O)c2)c1O | 63 nM | 70 nM | 82 nM | 94.9 nM | 94 nM | 97 nM | 13400 nM | 98 nM |  |  |  |  |  |  |  |  |  |  |  | 
COc1ccc(/C=C/C(=O)Nc2c(/C=C\c3cc(OC)c(OC)c(OC)c3)ccc(OC)c2O)cc1N | 50 nM | 79 nM | 44 nM | 91 nM | 89 nM | 97 nM | 89 nM | 14300 nM |  |  |  |  |  |  |  |  |  |  |  | 
COc1cc(/C=C/C(=O)Nc2c(/C=C\c3cc(OC)c(OC)c(OC)c3)ccc(OC)c2O)ccc1O | 60 nM | 72 nM | 79 nM | 90 nM | 93 nM | 96 nM | 98 nM | 98 nM |  |  |  |  |  |  |  |  |  |  |  | 
COc1cc(/C=C/C(=O)Nc2c(/C=C\c3cc(OC)c(OC)c(OC)c3)ccc(OC)c2O)ccc1N | 74 nM | 85 nM | 31 nM | 90 nM | 82 nM | 94 nM | 86 nM | 97 nM |  |  |  |  |  |  |  |  |  |  |  | 
COc1ccc(/C=C/C(=O)Nc2c(/C=C\c3cc(OC)c(OC)c(OC)c3)ccc(OC)c2O)cc1[N+](=O)[O-] | 19400 nM | 64700 nM | 71300 nM | 49200 nM | 46800 nM | 52600 nM | > 100000 nM | > 100000 nM |  |  |  |  |  |  |  |  |  |  |  | 
COc1ccc(/C=C\c2cc(OC)c(OC)c(OC)c2)c(NC(=O)/C=C/c2ccc(F)cc2)c1O | 66 nM | 83 nM | 43000 nM | 24000 nM | 23500 nM | 47500 nM | 67600 nM | 78100 nM |  |  |  |  |  |  |  |  |  |  |  | 
COc1ccc(/C=C\c2cc(OC)c(OC)c(OC)c2)c(NC(=O)/C=C/c2ccc(Cl)cc2)c1O | 55500 nM | 54100 nM | 79400 nM | 38800 nM | 24900 nM | 62600 nM | > 100000 nM | > 100000 nM |  |  |  |  |  |  |  |  |  |  |  | 
COc1ccc(/C=C\c2cc(OC)c(OC)c(OC)c2)cc1O [COMBRETASTATIN A4] | 33 nM | 46 nM | 150 nM | 8 nM | 31 nM | 31600 nM | 25 nM |  | 2.71% | 56.19% | 1.43% | 37.41% | 72.2% | 1480 nM | 30.2% | 0.5% | 65.7% | 24.5% | 3.6% | 3.6%
COc1ccc(/C=C\c2cc(OC)c(OC)c(OC)c2)c(NC(=O)/C=C/c2ccc(C(F)(F)F)cc2)c1O | 83700 nM | > 100000 nM | > 100000 nM | > 100000 nM | 58000 nM | > 100000 nM | > 100000 nM | > 100000 nM |  |  |  |  |  |  |  |  |  |  |  | 
COc1ccc(/C=C\c2cc(OC)c(OC)c(OC)c2)c(NC(=O)/C=C/c2cc(OC)c(OC)c(OC)c2)c1O | 79 nM | 95 nM | 24800 nM | 14900 nM | 28000 nM | 20900 nM | 76000 nM | 64500 nM |  |  |  |  |  |  |  |  |  |  |  | 
COc1ccc(/C=C\c2cc(OC)c(OC)c(OC)c2)c(NC(=O)/C=C/c2ccc([N+](=O)[O-])cc2)c1O | 72 nM | 85 nM | 61 nM | 15700 nM | 97 nM | 17000 nM | 10300 nM | 40800 nM |  |  |  |  |  |  |  |  |  |  |  | 
